Data reported in ChEMBL document CHEMBL1132142, “Extension of the polyanionic cosalane pharmacophore as a strategy for increasing anti-HIV potency” (J Med Chem, 1999).

Columns and labels:
MT4 [1] = test: (§1) Compound was tested for binding of the mAb (NEA9305) to the V3 loo[p of gp120, expressed on HIV-1 infected MT-4 cells at 0.73 uM; assay type: functional, Homo sapiens
How it was run: (§2)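 Binding of mAb NEA9305 to the gp120 V3 loop expressed on HIV-1-infected MT-4 cells was measured at each listed concentration. Results were given as % positive cells and % inhibition, with an isotype mAb control.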

MT4 [2] = test: (§3) Compound was tested for binding of the mAb (NEA9305) to the V3 loo[p of gp120, expressed on HIV-1 infected MT-4 cells at 18 uM; assay type: functional, Homo sapiens; how it was run: as §2
CD4+ve Th [3] = test: Compound was tested for binding of the gp120 (strain IIIb)to the CD4+ T-cell lines at 0.73 uM; assay type: functional
How it was run: (§4)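 Recombinant gp120 (strain IIIB) binding to MT-4 (CD4+ T-cell) cells was measured at each listed concentration. Read-out was % positive cells and % inhibition, alongside an isotype mAb control.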

MT4 [4] = test: (§5) Compound was tested for binding of the mAb (NEA9305) to the V3 loo[p of gp120, expressed on HIV-1 infected MT-4 cells at 92 uM; assay type: functional, Homo sapiens; how it was run: as §2
MT4 [5] = test: as §3; assay type: functional; details: Homo sapiens; how it was run: as §2
CD4+ve Th [6] = test: Compound was tested for binding of the gp120 (strain IIIb)to the CD4+ T-cell lines at 18 uM; assay type: functional; how it was run: as §4
MT4 [7] = test: (§6) Compound was tested for binding of the mAb (NEA9305) to the V3 loo[p of gp120, expressed ion HIV-1 infected MT-4 cells at 3.7 uM; assay type: functional; details: Homo sapiens; how it was run: as §2
CEM-SS [8] = test: The compound was evaluated for inhibition of cytopathic effect of HIV-1 RF in CEM-SS cells; assay type: functional, cell-based, Homo sapiens
How it was run: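 XTT-based microtiter cytoprotection assay measuring protection from HIV-1-induced cytopathic effect, read as percent of the uninfected drug-free control. EC50 is the concentration giving 50% protection in infected cultures. Results were confirmed by cell-free supernatant reverse transcriptase and p24 levels. Each plate was run in triplicate, and the EC50 values from two sister plates were averaged.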

CEM-SS [9] = test: The compound was evaluated for cytotoxicity in CEM-SS cells; assay type: functional, Homo sapiens
How it was run: (§7)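 Uninfected cells (CEM-SS or MT-4, per line) were incubated with the drug in a microtiter XTT assay. Viability was expressed as percent of the uninfected drug-free control. CC50 is the concentration causing 50% cell death. Triplicates were run per plate on two sister plates, and the two plate values were averaged.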

MT4 [10] = test: as §6; assay type: functional, Homo sapiens; how it was run: as §2
MT4 [11] = test: The compound was evaluated for inhibition of cytopathic effect of HIV-1 IIIB in MT-4 cells; assay type: functional, cell-based, Homo sapiens
MT4 [12] = test: as §5; assay type: functional; details: Homo sapiens; how it was run: as §2
MT4 [13] = test: as §1; assay type: functional; details: Homo sapiens; how it was run: as §2
CD4+ve Th [14] = test: Compound was tested for binding of the gp120 (strain IIIb)to the CD4+ T-cell lines at 92 uM; assay type: functional; how it was run: as §4
MT4 [15] = test: The compound was evaluated for cytotoxicity in MT-4 cells; assay type: functional, Homo sapiens; how it was run: as §7
CD4+ve Th [16] = test: Compound was tested for binding of the gp120 (strain IIIb)to the CD4+ T-cell lines at 3.7 uM; assay type: functional; how it was run: as §4
MT4 [17] = test: Compound was tested for binding of the mAb (NEA9305) to the V3 loo[p of gp120, expressed ion HIV-1 infected MT-4 cells at 3.2 uM; assay type: functional, Homo sapiens; how it was run: as §2
MT4 [18] = test: The compound was evaluated for inhibition of cytopathic effect of HIV-2ROD in MT-4 cells; assay type: functional, cell-based, Homo sapiens; details: mt4
CD4+ve Th [19] = test: Compound was tested for binding of the gp120 (strain IIIb)to the CD4+ T-cell lines at 81 uM; assay type: functional; how it was run: as §4
CD4+ve Th [20] = test: Compound was tested for binding of the gp120 (strain IIIb)to the CD4+ T-cell lines at 0.65 uM; assay type: functional; how it was run: as §4
MT4 [21] = test: Compound was tested for binding of the mAb (NEA9305) to the V3 loo[p of gp120, expressed on HIV-1 infected MT-4 cells at 0.65 uM; assay type: functional, Homo sapiens; how it was run: as §2
CD4+ve Th [22] = test: Compound was tested for binding of the gp120 (strain IIIb)to the CD4+ T-cell lines at 3.2 uM; assay type: functional; how it was run: as §4
CD4+ve Th [23] = test: Compound was tested for binding of the gp120 (strain IIIb)to the CD4+ T-cell lines at 16 uM; assay type: functional; how it was run: as §4
MT4 [24] = test: Compound was tested for binding of the mAb (NEA9305) to the V3 loo[p of gp120, expressed on HIV-1 infected MT-4 cells at 16 uM; assay type: functional, Homo sapiens; how it was run: as §2
MT4 [25] = test: Compound was tested for binding of the mAb (NEA9305) to the V3 loo[p of gp120, expressed on HIV-1 infected MT-4 cells at 81 uM; assay type: functional, Homo sapiens; how it was run: as §2

CC(C)CCCC(C)[C@H]1CC[C@H]2[C@@H]3CCC4C[C@@H](CCC=C(c5cc(Cl)c(OCc6ccc(C(=O)O)cc6)c(C(=O)O)c5)c5cc(Cl)c(OCc6ccc(C(=O)O)cc6)c(C(=O)O)c5)CC[C@]4(C)[C@H]3CC[C@]12C (some centres not stated)
Positive cells (MT4 [1]): 65.9% | Positive cells (MT4 [2]): 34.4% | Positive cells (CD4+ve Th [3]): 88.2% | inhibition at 0.73 µM (CD4+ve Th [3]): 9% | Positive cells (MT4 [4]): 23.8% | inhibition at 18 µM (MT4 [5]): 58% | Positive cells (CD4+ve Th [6]): 8.3% | inhibition at 18 µM (CD4+ve Th [6]): 98% | inhibition at 3.7 µM (MT4 [7]): 16% | EC50 (CEM-SS [8]; Homo sapiens, CEM-SS): 500 nM | Cytotoxicity (CEM-SS [9]): 72 µM | Positive cells (MT4 [10]): 58.4% | EC50 (MT4 [11]; Homo sapiens, MT4): 1700 nM | inhibition at 92 µM (MT4 [12]): 76% | inhibition at 0.73 µM (MT4 [13]): 3% | Positive cells (CD4+ve Th [14]): 6.8% | inhibition at 92 µM (CD4+ve Th [14]): 99% | Cytotoxicity (MT4 [15]): 88 µM | Positive cells (CD4+ve Th [16]): 25.3% | inhibition at 3.7 µM (CD4+ve Th [16]): 79%

CC(C)CCCC(C)[C@H]1CC[C@H]2[C@@H]3CCC4C[C@@H](CCC=C(c5cc(Cl)c(OCc6ccc(C(=O)[O-])cc6)c(C(=O)[O-])c5)c5cc(Cl)c(OCc6ccc(C(=O)[O-])cc6)c(C(=O)[O-])c5)CC[C@]4(C)[C@H]3CC[C@]12C.[Na+].[Na+].[Na+].[Na+] (some centres not stated)
Positive cells (MT4 [17]): 60.9% | EC50 (MT4 [18]): 22000 nM | Positive cells (CD4+ve Th [19]): 7.8% | inhibition at 81 µM (CD4+ve Th [19]): 98% | Positive cells (CD4+ve Th [20]): 76.2% | inhibition at 0.65 µM (CD4+ve Th [20]): 22% | Positive cells (MT4 [21]): 66.6% | Positive cells (CD4+ve Th [22]): 19.9% | inhibition at 3.2 µM (CD4+ve Th [22]): 82% | EC50 (CEM-SS [8]; cem-ss): 800 nM | Cytotoxicity (CEM-SS [9]): 76 µM | Positive cells (CD4+ve Th [23]): 6.9% | inhibition at 16 µM (CD4+ve Th [23]): 99% | EC50 (MT4 [11]; mt4): 1400 nM | Positive cells (MT4 [24]): 33.6% | Positive cells (MT4 [25]): 26.9% | Cytotoxicity (MT4 [15]): 95 µM
